# HTR1E antagonist = blocks the human 5-HT1E serotonin receptor; CHO 5-HT1E Ga15 NFAT-bla reporter, FRET, antagonist; 0.99% of 65,000 active; P28566; inhibition, % at 6 µM;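 active = inhibition above a set limit, the mean inhibition across every tested compound plus 3 SD, cut at about 29% in these data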;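 also: signal is the 460 over 535 nm emission ratio of beta-lactamase substrate; 0% = agonist plus DMSO wells and 100% = wells without agonist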
# Target sequence (P28566 whole entry, looked up): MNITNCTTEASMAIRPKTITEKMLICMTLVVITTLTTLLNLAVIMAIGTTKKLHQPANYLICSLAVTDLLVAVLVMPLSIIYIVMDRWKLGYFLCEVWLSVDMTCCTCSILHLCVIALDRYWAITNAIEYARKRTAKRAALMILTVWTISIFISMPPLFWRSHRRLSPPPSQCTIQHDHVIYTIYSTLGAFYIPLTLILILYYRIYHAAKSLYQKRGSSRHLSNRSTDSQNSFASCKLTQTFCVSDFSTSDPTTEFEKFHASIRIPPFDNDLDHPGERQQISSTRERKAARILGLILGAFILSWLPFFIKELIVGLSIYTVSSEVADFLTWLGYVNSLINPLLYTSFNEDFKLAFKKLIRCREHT
# S1P3 agonist = S1P3 (human) receptor agonism | activation, % at 4.5 µM | AID 373 | 0.1% of 60,000 active | S1P3 NFAT-BLA reporter cells, FRET ratio; relative to 1 µM S1P, basal subtracted | Q99500;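 active = activation above the screen-wide mean plus 3 SD, cut at about 4.5% in these data, passing the limit was not always enough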
#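 Measure – % activation relative to 1 µM S1P (100%), per plate · System – stable CHO line with human S1P3, Gα16, NFAT-BLA reporter · Timing – cells plated overnight, compound 4 h 37 °C, substrate 2 h RT · Technique – fluorescent BLA substrate, ex 405 nm, em 460/535 nm ratio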
# S1P1 ag pot = agonists and agonism potentiators of human S1P1 receptor; S1P1 CRE-bla cells, forskolin, beta-lactamase FRET, potentiator mode; S1P1 agonist co-added at EC20, 2 nM; 100% = saturating reference agonist, 0% = basal; activation, % at 9.5 µM; AID 449; P21453; 0.57% of 56,000 active;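 active = activation above a cutoff set at the mean activation of all tested compounds plus 3 SD, cut at about 54% in these data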;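 also: forskolin at 4 µM as EC80 and the EC20 agonist is SEW2871; 100% = SEW2871 at its EC100 plus forskolin at EC80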
# 5-HT1A blocker = blocks the human serotonin 5-HT1a receptor | CHO 5-HT1a Ga15 NFAT-bla reporter, antagonist mode | 0.68% of 62,000 active | inhibition, % at 10 µM | P08908;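 active = inhibition above the mean of all tested compounds plus 3 SD, cut at about 43% in these data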;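 also: receptor stimulated by 5-CT agonist at 100 nM near EC80; beta-lactamase reporter measured by ratiometric fluorescence of a cleavable substrate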
# HTR1A agonist = 5-HT1a (human) receptor agonism; P08908; 0.56% of 65,000 active; activation, % at 10 µM; CHO 5-HT1a Ga15 NFAT-bla reporter, FRET ratio; 0% basal, 100% maximal reference agonist;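 active = activation above the screen-wide mean activation plus 3 SD, cut at about 19% in these data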;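 also: 0% = DMSO wells and 100% = 5-CT at EC100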
# 5HT1E ag = activates the human 5-HT1E serotonin receptor | P28566 | CHO 5-HT1E Ga15 NFAT-bla reporter, FRET; 0% DMSO wells, 100% control agonist wells | activation, % at 6 µM | 0.69% of 65,000 active;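 active = activation above a set limit, the screen-wide mean activation plus 3 SD, cut at about 8.5% in these data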;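 also: 100% = positive control agonist at 1 µM giving full maximal response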
# An asterisk follows results filed as active; nt = no result given. This is a sample that favours compounds with a hit; in the whole collection about 3% have one here.
SMILES,HTR1E antagonist,S1P3 agonist,S1P1 ag pot,5-HT1A blocker,HTR1A agonist,5HT1E ag
OC(COc1ccccc1Cl)CN1CCN(CC(O)COc2ccccc2Cl)CC1 (configuration not stated),8,-1,-17,58*,5,0
Fc1ccc(N2CCN(C(c3cccs3)c3nnnn3CCc3ccccc3)CC2)cc1 (configuration not stated),-5,1,19,25,2,1
COc1cccc(C2=CC(c3cccc(OC)c3OC)n3nnnc3N2)c1 (configuration not stated),10,-1,-12,24,-2,0
O=C(CN1CCN(c2ccccn2)CC1)Nc1ccc2ccccc2c1,-6,0,6,5,0,0
COc1ccc(/C=N\n2nnc3ccccc32)cc1,-3,0,29,4,-4,0
Cc1ccc(OCCn2cc(/C(N)=N/O)c3ccccc32)cc1C,36*,-1,68*,42,4,1
O=C(Nc1ccc(-c2cn3ccsc3n2)cc1)c1ccc(F)c(S(=O)(=O)N2CCOCC2)c1,25,0,-28,8,0,0
COCCCn1c(=N)c(C(=O)NCC2CCCO2)cc2c(=O)n3cccc(C)c3nc21 (configuration not stated),-10,1,-15,-34,12,4
Cn1nnc2cc(C(=O)N3CCCCCC3)ccc21,-10,nt,nt,4,-2,0
OCCN1CCN(c2nc(-c3ccccc3)c3cc(Cl)ccc3n2)CC1,6,4.6*,-41,-20,18,7
COc1ccccc1N1CCN(CC(O)COc2c(OC)cccc2OC)CC1 (configuration not stated),-4,-2,-28,95*,-3,3
COC(=O)c1ccc(-n2nnnc2SCC(=O)Nc2cc(OC)ccc2OC)cc1,-3,0,12,9,-4,0
COC(=O)CCCCC(=O)C1C(=O)CC(C)(C)C(C(=O)OC)C1=O (configuration not stated),-2,0,nt,4,24*,2
CS(=O)(=O)c1ncc(Cl)c(C(=O)Nc2ccc(N3CCOCC3)cc2)n1,82*,1,-10,81*,-2,1
COc1ccc(C2(O)CCN(CCCCOc3ccccc3)CC2)cc1,4,0,2,67*,-1,0
O=C1c2oc3ccc(Cl)cc3c(=O)c2C(c2ccccn2)N1CCCN1CCOCC1 (configuration not stated),4,-2,5,-9,-4,-1
Cc1ccc(CNC(=O)c2cc3c(=O)n4ccccc4nc3n(CC3CCCO3)c2=N)cc1 (configuration not stated),-13,11,-142,nt,32*,4
CCOc1nc(-c2ccccc2)ccc1-c1noc(-c2ccc(OC)c(OC)c2)n1,-12,nt,nt,5,-1,0
CCCN(CCC)C(=O)c1c(C)[nH]c(C(=O)OCC)c1C,-9,-1,-3,-7,0,1
Cc1cc(C)n(Cc2ccc(C(=O)NCCC3=CCCCC3)o2)n1,5,-1,3,nt,65*,-1
CCCN=Cc1sc2ccc(OCC)cc2c1O,9,-2,-5,26,-3,35*
CC1=CC(C)(C)Nc2ccc(OC(=O)CN3C(=O)CCC3=O)cc21,19,1,42,21,14,3
COCCNC(=O)c1c(N)n(CCC2=CCCCC2)c2nc3ccccc3nc12,-26,4,-54,nt,29*,8
Clc1ccc2nc(NC3=NCN(CCN4CCOCC4)CN3)nc(-c3ccccc3)c2c1,-2,-1,-22,-6,-3,1
CN(C)c1ccnc(NCc2ccccc2)c1C#N,10,0,1,10,20*,0
SMILES,HTR1E antagonist,S1P3 agonist,S1P1 ag pot,5-HT1A blocker,HTR1A agonist,5HT1E ag
CCNc1nc(N)c(C(=O)c2ccc(Cl)s2)s1,23,-2,47,56*,1,0
Cc1ccc2c(c1)N(CCCC(=O)NCCCN1CCCC1=O)C(=O)CO2,2,0,-5,-14,0,1
Cn1c(C(=O)NCCC2=CCCCC2)cc2c(=O)n3ccccc3nc21,11,1,-71,-4,0,0
COc1ccccc1C(c1nnnn1Cc1ccccc1)N1CCN(c2nc3ccccc3s2)CC1 (configuration not stated),-9,-1,4,44*,3,1
CC1(C)Cc2c(c(N3CCOCC3)nc3sc(-c4ccc(C(=O)O)o4)c(N)c23)CO1,14,-1,1,2,1,0
COC(=O)c1sccc1NC(=O)c1cc2c(s1)CCCC2,7,-1,22,40,30*,-1
N#C/C(=C/c1ccc(N2CCCCCC2)o1)c1ccc(F)cc1,90*,-2,129,87*,-5,0
Cc1ccccc1NC(=O)NCCN1C(=O)C2C3C=CC(C3)C2C1=O (configuration not stated),-8,0,-3,7,-2,0
Cc1ccc(-n2nc(C)c(C3C(C#N)=C(N)OC4=C3C(=O)CCC4)c2Cl)cc1 (configuration not stated),0,-1,17,3,0,0
O=C(NCc1ccco1)c1cccc2ccccc12,11,-1,6,9,-3,-1
CC(=O)Nc1nc2n(n1)C(c1ccccc1)C=C(c1ccccc1)N2 (configuration not stated),34*,-2,nt,30,-2,-1
CCOC(=O)c1cc2sccc2n1CC(=O)c1ccc2c(c1)OCCO2,-1,-2,25,19,-1,22*
COc1ccc(N2C(=O)C3CCCN3C2c2cccc(Br)c2)cc1 (configuration not stated),-5,1,-6,-7,0,0
CCOC(=O)N1CCC(N2C(=O)c3ccccc3C2Nc2cc(C(=O)OC)cc(C(=O)OC)c2)CC1 (configuration not stated),6,-1,-14,29,0,0
O=C(O)C1C2C=CC(O2)C1C(=O)NC1CCCc2ccccc21 (configuration not stated),-9,0,4,-2,-2,0
Cn1c(=O)c2ncn(CC(=O)Nc3ccc4oc(-c5cccc6ccccc56)nc4c3)c2n(C)c1=O,1,-1,-6,-1,-1,0
CC(C)n1c(-c2ccco2)csc1=Nc1cccnc1,7,3,27,15,-1,-1
COc1cccc2c1N1C(=O)c3c(C(=O)O)cccc3C1CC2(C)C (configuration not stated),-1,-1,3,0,-2,0
Cc1cccc(-c2cc3nc4c(c(N5CCOCC5)n3n2)CCCC4)c1,40*,0,-36,27,-3,0
Cc1cc(/C=N/n2cnnc2)c(C)n1-c1ccc(Cl)cc1Cl,40*,-2,-8,32,-2,0
